From PubChem BioAssay
E-sel inducer: E-selectin induction in HUVECs, primary screen, imaging, HUVEC, immunofluorescence imaging, single point; P16581; normalized: neutral wells 0, TNF-alpha wells 100; activation, % at 7.58 µM; 260,000 tested, 0.37% active; AID 686992, 2013;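 active = mean E-selectin-positive cell signal at least 10% of the positive control, reached in at least 60% of replicates, without over 20% cell loss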
Target sequence (P16581 whole entry, looked up): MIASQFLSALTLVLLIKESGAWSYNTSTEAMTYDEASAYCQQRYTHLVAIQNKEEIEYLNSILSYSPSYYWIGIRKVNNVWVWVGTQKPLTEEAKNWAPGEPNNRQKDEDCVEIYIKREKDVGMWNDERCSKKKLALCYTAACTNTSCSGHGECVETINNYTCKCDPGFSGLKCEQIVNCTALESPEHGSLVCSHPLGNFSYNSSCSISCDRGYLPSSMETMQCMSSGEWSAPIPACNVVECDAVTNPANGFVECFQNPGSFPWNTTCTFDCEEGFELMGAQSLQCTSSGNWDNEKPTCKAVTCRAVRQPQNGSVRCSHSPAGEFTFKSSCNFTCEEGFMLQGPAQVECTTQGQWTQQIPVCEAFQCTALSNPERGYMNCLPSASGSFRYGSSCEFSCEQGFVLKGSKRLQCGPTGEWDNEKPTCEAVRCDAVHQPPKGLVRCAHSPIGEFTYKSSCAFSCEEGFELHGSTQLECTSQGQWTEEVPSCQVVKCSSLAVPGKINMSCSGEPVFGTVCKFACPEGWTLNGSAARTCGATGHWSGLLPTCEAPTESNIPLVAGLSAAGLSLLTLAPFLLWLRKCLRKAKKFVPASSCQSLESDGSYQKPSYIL
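material = human umbilical vein endothelial cells (HUVEC), E-selectin induction | quantity = 3,000 cells/well | medium = EGM-2 growth medium on 0.1% gelatin-coated wells | technique = immunofluorescence imaging | read-out basis = % PE-positive cells | control set = TNF-alpha positive control, DMSO neutral control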
EWS-Fli block: EWS/Fli-driven NR0B1 reporter inhibitors, primary screen, A673 cells, NR0B1 luciferase, luminescence, MLPCN library. viability-normalised. inhibition, % at 12.6 µM. 350,000 tested, 0.67% active;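 active = mean inhibition of at least 50% after viability correction, with every replicate also passing that limit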;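 note: firefly luciferase signal divided by Alamar Blue viability fluorescence both relative to DMSO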
LGR2 inh: inhibitors of bursicon-induced LGR2 CRE-luciferase signal, primary screen, cell-based, HEK293, CRE-luciferase reporter, bursicon stimulation; Drosophila bursicon receptor LGR2 (rickets); 380,000 tested, 0.35% active; inhibition, % at 9.99 µM; bursicon-stimulated, 4 h;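 active = drop in luminescence signal, shown as inhibition above about 50% in the replicate tests, limit read from the data, passing the limit was not always enough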;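 note: agonist challenge used bursicon conditioned medium at about half maximal strength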
rRNA inh HTS: reduced GFP signal of wild-type E. coli, primary screen, bacterial rRNA inhibitor project, GFP/RFP fluorescence, OD600, single point; E. coli WT GFP vs humanized-ribosome RFP mutants, 24 h; active compounds read low; DMSO median 0, no signal -100; GFP signal change (wild-type ribosome), % (concentration not given with the values); 350,000 tested, 1.6% active; AID 720706, 2013;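 active = significant combined selectivity score with lowered wild-type GFP, culture density cut under 30%, mutant RFP and density less affected; inactive = any of these conditions unmet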
* hit, by the source's call; ? = inconclusive; . = no result given; + = active, no number. The list is not random: actives were taken first. Their share in the collection is about 2.4%.

SMILES	E-sel inducer	EWS-Fli block	LGR2 inh	rRNA inh HTS
O=C(NCCc1ccccc1)c1ccc2c(c1)S(=O)(=O)c1cc(Cl)ccc1C2=O	0	5	-2	-10
Cc1c(C(=O)O)oc2ccc(S(=O)(=O)NC3CCCCCCC3)cc12	.	5	0	-29*
CC(=O)NC1=NC(=O)/C(=C/c2cc(C)n(-c3ccc(NC(C)=O)cc3)c2C)S1	1	-21	4	-29*
COc1ccc(C=C2CS(=O)(=O)CC(=Cc3ccc(OC)cc3)C2=O)cc1	0	60*	+	-13
CCCN1CCC(=O)N([C@H](CSc2ccccc2)CC(C)C)CC1	0	-113	-22	-1
CC(=O)Nc1ccc(NC(=O)c2nc(S(=O)(=O)Cc3ccccc3)ncc2Cl)cc1	.	.	-13	-2
CC1(C)CN(O)CCN1O	.	73*	-3	18
O=[N+]([O-])c1cccc(/C=C/CO)c1	.	-16	.	.
O=C(CSc1nc2ccc(Cl)cc2[nH]1)c1cccs1	.	-105	-55	-25*
COC(=O)c1cc(NC(=O)c2cc(-c3ccccc3Cl)oc2C(F)(F)F)ccc1N1CCOCC1	4	18	9	-32*
Cn1cnc(S(=O)(=O)N2CC[C@@H]3[C@H](CO)Nc4ccc(-c5ccccc5)cc4[C@@H]32)c1	3	-31	-3	-4
C[C@H](CO)N1C[C@H](C)[C@H](CN(C)C(=O)NC2CCCCC2)Oc2ccc(NS(=O)(=O)c3cn(C)cn3)cc2C1=O	0	5	2	2
CCc1ccccc1NC(=O)c1ccc(OCc2c(C)noc2C)cc1	0	0	-7	-20*
CCN1CCN(c2ccc(NC(=O)c3ccc([N+](=O)[O-])o3)cc2Cl)CC1	-2	33	-37	-38*
O=C(CCl)N(CCc1ccccc1)CCc1ccccc1	.	59*	-1	-2
COc1ccc2c3c(n(C)c2c1)[C@@H](CO)N(C(=O)c1ccc(F)cc1)CC31CCN(C(=O)c2ccc(F)cc2)CC1	-1	11	-8	-7
COc1ccccc1-c1cc2nc(NCCc3ccncc3)ccn2n1	.	-9	-5	-17*
C=CCn1cccc(C(=O)Nc2ccc(C)cc2)c1=O	.	-104	-63	-6
c1ccc(SCc2nc3ccccc3s2)nc1	0	-64	-74	-23*
O=C1O[C@@H](c2ccccc2)[C@@H](c2ccccc2)N2[C@@H](c3ccc(OCCO)cc3)[C@]3(C(=O)Nc4ccccc43)[C@@H](C(=O)Nc3nc4ccccc4s3)[C@H]12	.	-14	.	.
O=C(CN1CCOCC1)N[C@@H]1CC[C@H](CCn2cc(C3CCCCC3)nn2)O[C@@H]1CO	0	.	8	1
O=C(CSc1nc2ccccc2[nH]1)Nc1cccc(S(=O)(=O)N2CCOCC2)c1	.	8	11	-36*
CC(C)(C)[S@](=O)N1Cc2cc(C(=O)N[C@H]3CCN(Cc4ccccc4)C3)nc(-c3cccc(-c4ccncc4)c3)c2[C@@H]1CCO	62*	8	12	-2
Cn1cnc(S(=O)(=O)N[C@@H]2C=C[C@@H](CC(=O)NCC3CC3)O[C@H]2CO)c1	0	-15	4	4
C[C@@H]1CN([C@H](C)CO)C(=O)Cc2cc(NC(=O)CCN3CCOCC3)ccc2O[C@H]1CN(C)S(C)(=O)=O	332*	-4	10	2
SMILES	E-sel inducer	EWS-Fli block	LGR2 inh	rRNA inh HTS
Cc1cccc(C)c1NC(=O)c1cccc(C(=O)Nc2c(C)cccc2C)n1	0	5	-10	-25*
C[C@@H]1CN([C@H](C)CO)C(=O)c2cc(NS(=O)(=O)c3ccc(F)cc3)ccc2O[C@@H](C)CCCCO[C@H]1CN(C)C(=O)C1CCCCC1	0	1	14	-2
COc1ccc(CN(C)C[C@H]2Oc3c(NC(=O)CCCCCC(=O)Nc4ccccc4N)cccc3C(=O)N([C@@H](C)CO)C[C@@H]2C)cc1	0	.	18	-3
COc1ccc(NC(=O)C2(C)Cc3c(-c4ccc5c(c4)OCO5)ccnc3O2)cc1OC (stereo unspecified)	4	2	-18	-5
COc1cccc(NC2=C(C#N)C(=O)NC(c3cccc(OC)c3O)S2)c1 (stereo unspecified)	.	15	3	0
O=c1oc2ccccc2c(N2CCCC2)c1CN1CCCC1	.	-6	-3	-18*
O=C(N/N=C/c1cc2c(cc1Cl)OCO2)c1cc(-c2ccccc2)n[nH]1	1	-1	0	-24*
Cc1noc(C)c1NC(=O)Nc1ccc2c(c1)C(=O)N([C@@H](C)CO)C[C@@H](C)[C@H](CN(C)C(=O)Nc1ccccc1)O2	0	-3	-11	1
COc1ccc(C2C(C(C)=O)=C(O)C(=O)N2c2ccc(C)cc2)cc1 (stereo unspecified)	0	-14	12	-24*
Brc1ccc2[nH]c3c(c2c1)CCC3	1	-40	.	-16*
O=C(O)CSCc1cnn(-c2ccccc2)c1-n1cccc1	.	.	7	.
O=C(C[C@@H]1CC[C@H](NC(=O)CCN2CCCCC2)[C@@H](CO)O1)Nc1nccs1	0	4	-5	2
CCSC(=S)c1c(C)[nH]n(-c2ccccc2)c1=O	.	9	2	-43*
COc1ccc(C(=O)NC(=O)Nc2cc(C)ccn2)cc1	.	73*	74*	15
C[C@@H]1CN([C@H](C)CO)C(=O)Cc2cc(NC(=O)Cc3ccccc3)ccc2O[C@@H]1CN(C)S(=O)(=O)c1ccc(Cl)cc1	-31	3	6	-3
CC(=O)Nc1cccc(NC(=S)Nc2ccc(F)c(Cl)c2)c1	4	-16	8	-49
COc1cccc(Nc2nc(N)c([N+](=O)[O-])c(N3CCOCC3)n2)c1	.	-3	-12	-29*
c1ccc(C2CCCN(Cc3nc(CC4CC4)no3)CC2)cc1 (stereo unspecified)	.	-29	-43	-17
COc1ccc(N=[N+]([O-])c2ccc(OC)cc2)cc1	0	?	72*	-2
Cc1[nH]n(-c2ccccc2)c(=O)c1N=Nc1ccc(F)cc1	0	-42	-4	6
O=C(C[C@@H]1CC[C@H]2[C@@H](COC[C@H](O)CN2C(=O)c2cnccn2)O1)NCc1ccccc1	0	-8	4	3
CC(=O)c1cccc(NC(=O)C2=CC(c3cccs3)=NS(=O)(=O)N2C)c1	.	-14	-7	-20*
O=C(COc1ccccc1Cl)Nc1cccc(S(=O)(=O)N2CCCC2)c1	.	15	-2	-34*
COc1ccc2c3c(n(C)c2c1)[C@H](CO)N(C(=O)C1CCC1)CC31CCN(Cc2cccc(F)c2)CC1	0	33	4	1
COc1ccc(CNc2ccc3c(c2)ncn3-c2ccccc2OC)cc1	.	.	-16	.
Cc1cc(C(=O)CSc2nc3ccccc3[nH]2)c(C)n1Cc1ccco1	0	.	-13	-34*
